Assay results from ChEMBL document CHEMBL1125014, “Synthesis and structure-activity relationships of new 9-N-alkyl derivatives of 9(S)-erythromycylamine” (1990).
Values after ≈ are worked out from the molar mass of the structure shown.

What was measured:
Mus musculus [1] = test: ED50 value was measured by po administration against streptococcus pneumoniae infection in mice (in vivo, in experiment 1); format: functional
Summary of the method: (§1)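 Infected mice were dosed orally or subcutaneously at 1 and 5 h postinfection, 0.25 mL of antibiotic solution in 10% aqueous ethanol per dose. Tartaric acid was added where needed for solubility. Several dose concentrations were tested to give the ED50.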

Rattus norvegicus [2] = species on record: Rattus norvegicus; test: Fluid concentration in liver tissue was determined in rats at 6 hr; format: functional
Summary of the method: (§2)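 Rats dosed by gavage at 20 mg/kg; lung, liver, kidney, urine and serum sampled at 0.5, 1, 2, 4 and 6 h after dosing. Antibiotic measured by microbiological assay with Micrococcus luteus seeded in Antibiotic Medium 1. Zone sizes were read against the standard curve for the same compound. Each value is the average of three rats per time point.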

Mus musculus [3] = test: ED50 value was measured by po administration against streptococcus pyogenes infection in mice (in vivo, in experiment 3); format: functional; settings: Mus musculus, po; read-out: ED50
Mus musculus [4] = test: ED50 value was measured by sc administration against streptococcus pneumoniae infection in mice (in vivo, in experiment 3); format: functional; settings: Mus musculus, sc; read-out: ED50
Mus musculus [5] = test: Plasma concentration in mice was determined by subcutaneous administration, 20 mg/kg at 2 hr; format: functional, organism-based; design: dose 20 mg/kg
Summary of the method: (§3)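 Mice given 20 mg/kg orally or subcutaneously; peripheral plasma sampled at 5, 20 and 40 min and at 1, 2 and 4 h after dosing. Microbiological assay used Micrococcus luteus seeded in Antibiotic Medium 1, with zone sizes converted by the compound's own standard curve. Each value is the average of five mice per time point.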

Rattus norvegicus [6] = species on record: Rattus norvegicus; test: Fluid concentration in urine was determined in rats at 0.5 hr; format: functional; summary of the method: as §2
Rattus norvegicus [7] = species on record: Rattus norvegicus; test: Fluid concentration in liver tissue was determined in rats at 1 h; format: functional; summary of the method: as §2
Streptococcus pneumoniae [8] = test: Effective dose against mice infected with streptococcus pneumoniae after peroral administration (in vivo); format: functional; settings: in Mus musculus, po
Mus musculus [9] = test: Plasma concentration in mice was determined by subcutaneous administration, 20 mg/kg at 4 hr; format: functional, organism-based; design: dose 20 mg/kg; summary of the method: as §3
Mus musculus [10] = test: ED50 value was measured by sc administration against staphylococcus aureus infection in mice (in vivo, in experiment 3); format: functional; settings: Mus musculus, sc; read-out: ED50
Rattus norvegicus [11] = species on record: Rattus norvegicus; test: Fluid concentration in kidney tissue was determined in rats at 6 hr; format: functional
Summary of the method: (§4)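 Rats were gavaged at 20 mg/kg and tissues sampled 0.5–6 h after dosing. Drug was assayed microbiologically with Micrococcus luteus seeded in Antibiotic Media 1. Zone sizes were read against each compound's own standard curve. Values are the mean of three rats per time point, in μg/g.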

Mus musculus [12] = test: Plasma concentration in mice was determined by subcutaneous administration, 20 mg/kg at 5 min; format: functional, organism-based; design: dose 20 mg/kg; summary of the method: as §3
Mus musculus [13] = test: Plasma concentration in mice was determined by subcutaneous administration, 20 mg/kg at 40 min; format: functional, organism-based; design: dose 20 mg/kg; summary of the method: as §3
Mus musculus [14] = test: ED50 value was measured by sc administration against streptococcus pyogenes infection in mice (in vivo, in experiment 1); format: functional; summary of the method: as §1
Rattus norvegicus [15] = species on record: Rattus norvegicus
Rattus norvegicus [16] = species on record: Rattus norvegicus; test: Fluid concentration in lung tissue was determined in rats at 6 h; format: functional; summary of the method: as §2
Mus musculus [17] = test: ED50 value was measured by sc administration against streptococcus pneumoniae infection in mice (in vivo, in experiment 1); format: functional; summary of the method: as §1
Mus musculus [18] = test: ED50 value was measured by po administration against streptococcus pyogenes infection in mice (in vivo, in experiment 1); format: functional; summary of the method: as §1
Rattus norvegicus [19] = species on record: Rattus norvegicus; test: Fluid concentration in lung tissue was determined in rats at 0.5 h; format: functional; summary of the method: as §2
Mus musculus [20] = test: ED50 value was measured by po administration against staphylococcus aureus infection in mice (in vivo, in experiment 3); format: functional; settings: Mus musculus, po; read-out: ED50
Rattus norvegicus [21] = species on record: Rattus norvegicus; test: Fluid concentration in lung tissue was determined in rats at 4 h; format: functional; summary of the method: as §2
Streptococcus pneumoniae [22] = test: MIC value measured against streptococcus pneumoniae Park1; format: functional
Rattus norvegicus [23] = species on record: Rattus norvegicus; test: Fluid concentration in serum was determined in rats at 2 hr; format: functional; summary of the method: as §2
Streptococcus pyogenes [24] = test: Effective dose against mice infected with streptococcus pyogenes after peroral administration (in vivo); format: functional; settings: in Mus musculus, po
Rattus norvegicus [25] = species on record: Rattus norvegicus; test: Fluid concentration in liver tissue was determined in rats at 0.5 h; format: functional; summary of the method: as §4
Mus musculus [26] = test: ED50 value was measured by po administration against streptococcus pneumoniae infection in mice (in vivo, in experiment 3); format: functional; settings: Mus musculus, po; read-out: ED50
Streptococcus pyogenes [27] = test: MIC value measured against streptococcus pyogenes C203; format: functional
Mus musculus [28] = test: Plasma concentration in mice was determined by subcutaneous administration, 20 mg/kg at 1 hr; format: functional, organism-based; design: dose 20 mg/kg; summary of the method: as §3
Rattus norvegicus [29] = species on record: Rattus norvegicus; remark: listed apart in the source
Staphylococcus aureus [30] = test: Effective dose against mice infected with Staphylococcus aureus after peroral administration (in vivo); format: functional; settings: in Mus musculus, po
Mus musculus [31] = test: ED50 value was measured by sc administration against staphylococcus aureus infection in mice (in vivo, in experiment 1); format: functional; summary of the method: as §1
Rattus norvegicus [32] = species on record: Rattus norvegicus; test: Fluid concentration in lung tissue was determined in rats at 2 h; format: functional; summary of the method: as §2
Rattus norvegicus [33] = test: Plasma concentration in rats was determined by oral administration, 20 mg/kg at 2 hr; format: functional, organism-based; design: dose 20 mg/kg
Summary of the method: (§5)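 Peripheral plasma antibiotic levels in rats given 20 mg/kg orally or subcutaneously. Plasma was sampled at timed points after dosing. Levels were measured by microbiological agar assay with Micrococcus luteus seeded in Antibiotic Media 1, reading zone sizes, and were calculated from a standard curve for the appropriate compound. Each value is the average of three rats per time point, in μg/mL.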

Haemophilus influenzae = test: MIC value was measured against haemophilus influenzae CL; format: functional
[34] = test system: Staphylococcus epidermidis; test: microbe, parasite or virus in culture; format: functional
Mus musculus [35] = test: Plasma concentration in mice was determined by subcutaneous administration, 20 mg/kg at 20 min; format: functional, organism-based; design: dose 20 mg/kg; summary of the method: as §3
Rattus norvegicus [36] = species on record: Rattus norvegicus; test: Fluid concentration in urine was determined in rats at 6 hr; format: functional; summary of the method: as §2
Staphylococcus aureus [37] = test: MIC value measured against staphylococcus aureus X1; format: functional
Rattus norvegicus [38] = species on record: Rattus norvegicus; test: Fluid concentration in lung tissue was determined in rats at 1 h; format: functional; summary of the method: as §2
Mus musculus [39] = species on record: Mus musculus
Mus musculus [40] = test: Plasma concentration of compound in mice by oral administration, 20 mg/kg at 4 hr; format: functional, organism-based; design: dose 20 mg/kg
Summary of the method: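 Peripheral plasma antibiotic levels in mice after a 20 mg/kg oral dose, sampled at timed points after administration. Levels were measured by microbiological agar assay with Micrococcus luteus seeded in Antibiotic Media 1, reading zone sizes, and were calculated from a standard curve for the appropriate compound. Each value is the average of five mice per time point, in μg/mL.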

Rattus norvegicus [41] = test: Plasma concentration in rats was determined by oral administration, 20 mg/kg at 40 min; format: functional, organism-based; design: dose 20 mg/kg; summary of the method: as §5
Mus musculus [42] = test: ED50 value was measured by po administration against staphylococcus aureus infection in mice (in vivo, in experiment 1); format: functional; summary of the method: as §1

## CC[C@H]1OC(=O)[C@H](C)[C@@H](O[C@H]2C[C@@](C)(OC)[C@@H](O)[C@H](C)O2)[C@H](C)[C@@H](O[C@@H]2O[C@H](C)C[C@H](N(C)C)[C@H]2O)[C@](C)(O)C[C@@H](C)C(=O)[C@H](C)[C@@H](O)[C@]1(C)O [ERYTHROMYCIN]
Mus musculus [1]
  ED50: 14 mg/kg
Rattus norvegicus [2]
  Activity: 0 µg/mL
Mus musculus [3]
  ED50: 12 mg/kg
Mus musculus [4]
  ED50: 3.5 mg/kg
Mus musculus [5]
  Plasma concentration: 0.01 µg/mL
Rattus norvegicus [6]
  Activity: 7.5 µg/mL
Rattus norvegicus [7]
  Activity: 0.03 µg/mL
Streptococcus pneumoniae [8]
  ED50: 44 mg/kg
Mus musculus [9]
  Plasma concentration: 0 µg/mL
Mus musculus [10]
  ED50: 4.1 mg/kg
Rattus norvegicus [11]
  Activity: 0 µg/mL
Mus musculus [12]
  Plasma concentration: 5.84 µg/mL
Mus musculus [13]
  Plasma concentration: 4.36 µg/mL
Mus musculus [14]
  ED50: 2.5 mg/kg
Rattus norvegicus [15]
  Plasma concentration: 0.48 µg/mL
Rattus norvegicus [16]
  Activity: 0.04 µg/mL
Mus musculus [17]
  ED50: 2.7 mg/kg
Mus musculus [18]
  ED50: 18 mg/kg
Rattus norvegicus [19]
  Activity: 1 µg/mL
Mus musculus [20]
  ED50: 71 mg/kg
Rattus norvegicus [21]
  Activity: 0.03 µg/mL
Streptococcus pneumoniae [22]
  MIC: 0.008 µg/mL (≈ 0.0109 µM)
Rattus norvegicus [23]
  Activity: 0 µg/mL
Streptococcus pyogenes [24]
  ED50: 21 mg/kg
Rattus norvegicus [25]
  Activity: 0.15 µg/mL
Mus musculus [26]
  ED50: > 100 mg/kg
Streptococcus pyogenes [27]
  MIC: 0.015 µg/mL (≈ 0.0204 µM)
Mus musculus [28]
  Plasma concentration: 4.26 µg/mL
Rattus norvegicus [29]
  Plasma concentration: 0.11 µg/mL
Staphylococcus aureus [30]
  ED50: 41 mg/kg
Mus musculus [31]
  ED50: 1.6 mg/kg
Rattus norvegicus [32]
  Activity: 0.04 µg/mL
Rattus norvegicus [33]
  Plasma concentration: 0.03 µg/mL
Haemophilus influenzae
  MIC: 1 µg/mL (≈ 1.36 µM)
[34]
  MIC: 0.06 µg/mL (≈ 0.0818 µM)
Mus musculus [35]
  Plasma concentration: 5.96 µg/mL
Rattus norvegicus [36]
  Activity: 0.35 µg/mL
Staphylococcus aureus [37]
  MIC: 0.12 µg/mL (≈ 0.164 µM)
Rattus norvegicus [38]
  Activity: 0.4 µg/mL
Mus musculus [39]
  Plasma concentration: 0 µg/mL
Mus musculus [40]
  Plasma concentration: 0 µg/mL
Rattus norvegicus [41]
  Plasma concentration: 0.11 µg/mL
Mus musculus [42]
  ED50: 15 mg/kg
